Drawing on ChEMBL document CHEMBL1154183, “Structure-based optimization of potent and selective inhibitors of the tyrosine kinase erythropoietin producing human hepatocellular carcinoma receptor B4 (EphB4)” (J Med Chem, 2009), this text covers Activity and IC50 for 2 molecules.

For assay [1], the target named is Serine/threonine-protein kinase BRSK2 (Homo sapiens) (UniProt Q8IWQ3). The assay can be described thus: Inhibition of BRSK2 assessed as remaining enzyme activity at 3 uM relative to DMSO. The gist of the method: (§1)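 Panel assay run robotically at room temperature for 30 min with 10 mM magnesium acetate and [γ-33P]ATP (800 cpm/pmol) at 5, 20 or 50 μM, chosen per kinase to be at or below its ATP Km. Reactions were started with MgATP, stopped with orthophosphoric acid and spotted on P81 filters. Activity is the mean of duplicates at a single inhibitor concentration, as % of DMSO control.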
Serine/threonine-protein kinase BRSK2 (Homo sapiens), sequence (Q8IWQ3 whole entry, the tested form may be a part): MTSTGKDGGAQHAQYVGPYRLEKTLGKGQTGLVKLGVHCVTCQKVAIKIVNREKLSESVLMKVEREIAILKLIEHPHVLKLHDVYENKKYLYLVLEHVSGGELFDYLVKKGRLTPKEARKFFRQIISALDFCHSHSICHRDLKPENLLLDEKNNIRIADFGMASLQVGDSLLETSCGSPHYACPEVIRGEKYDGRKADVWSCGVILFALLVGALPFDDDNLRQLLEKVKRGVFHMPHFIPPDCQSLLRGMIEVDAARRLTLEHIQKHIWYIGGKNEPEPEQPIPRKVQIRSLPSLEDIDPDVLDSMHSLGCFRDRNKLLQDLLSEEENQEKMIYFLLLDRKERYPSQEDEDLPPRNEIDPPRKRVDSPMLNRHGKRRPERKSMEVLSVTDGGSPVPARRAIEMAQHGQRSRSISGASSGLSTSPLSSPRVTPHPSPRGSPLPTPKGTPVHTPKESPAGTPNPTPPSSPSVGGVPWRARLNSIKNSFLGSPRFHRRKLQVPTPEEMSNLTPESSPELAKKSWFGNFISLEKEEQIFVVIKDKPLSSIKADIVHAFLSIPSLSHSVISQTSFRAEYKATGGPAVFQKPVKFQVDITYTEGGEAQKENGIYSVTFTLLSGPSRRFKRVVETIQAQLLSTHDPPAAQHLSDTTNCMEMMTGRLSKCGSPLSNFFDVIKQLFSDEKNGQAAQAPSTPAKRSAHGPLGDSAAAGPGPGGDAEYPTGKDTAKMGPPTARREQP

Assay [2] has as its target Dual specificity protein kinase TTK (Homo sapiens) (UniProt P33981). The assay can be described thus: Inhibition of TTK assessed as remaining enzyme activity at 3 uM relative to DMSO.
Assay [3] concerns the target Tyrosine-protein kinase CSK (Homo sapiens) (UniProt P41240). The assay can be described thus: Inhibition of CSK assessed as remaining enzyme activity at 3 uM relative to DMSO. The procedure, abridged:
(§2)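 Dundee kinase panel, radiometric: [γ-33P]ATP (800 cpm/pmol) at 5, 20 or 50 μM, at or below each kinase's ATP Km; 10 mM magnesium acetate; robotic, room temperature, 30 min. Reactions started with MgATP, stopped with orthophosphoric acid, spotted onto P81 filters. Inhibitor tested at a single concentration; mean % activity of duplicates relative to DMSO control.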

Assay [4] deals with Tyrosine-protein kinase Lck (Homo sapiens) (UniProt P06239). The assay can be described thus: Inhibition of Lck assessed as remaining enzyme activity at 3 uM relative to DMSO. The procedure, abridged: (§3)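 Radiometric kinase assay run robotically at room temperature for 30 min. Contained 10 mM magnesium acetate and [γ-33P]ATP (800 cpm/pmol) at 5, 20 or 50 μM, chosen per kinase to be at or below its ATP Km. Reactions were started with MgATP, stopped with orthophosphoric acid and spotted onto P81 filters. Result is mean % activity of duplicates at one inhibitor concentration versus DMSO control.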

Assay [5] has as its target Inhibitor of nuclear factor kappa-B kinase subunit beta (Homo sapiens) (UniProt O14920). The assay can be described thus: Inhibition of IKK-beta assessed as remaining enzyme activity at 3 uM relative to DMSO. The procedure, abridged: as §2
In assay [6] the target is Proto-oncogene tyrosine-protein kinase Src (Homo sapiens) (UniProt P12931). The experiment in a line: Inhibition of Src assessed as remaining enzyme activity at 3 uM relative to DMSO.
Assay [7] has as its target Serine/threonine-protein kinase pim-2 (Homo sapiens) (UniProt Q9P1W9). The assay can be described thus: Inhibition of PIM2 assessed as remaining enzyme activity at 3 uM relative to DMSO. The procedure, abridged:
as §3

Assay [8] has as its target Serine/threonine-protein kinase STK11 (Homo sapiens) (UniProt Q15831). The experiment in a line: Inhibition of LKB1 assessed as remaining enzyme activity at 3 uM relative to DMSO. The gist of the method:
as §3

Assay [9] deals with Ribosomal protein S6 kinase alpha-5 (Homo sapiens) (UniProt O75582). The assay can be described thus: Inhibition of MSK1 assessed as remaining enzyme activity at 3 uM relative to DMSO. The gist of the method:
as §3

The target of assay [10] is Serine/threonine-protein kinase PLK1 (Homo sapiens) (UniProt P53350). The assay can be described thus: Inhibition of PLK1 assessed as remaining enzyme activity at 3 uM relative to DMSO.
Serine/threonine-protein kinase PLK1 (Homo sapiens), sequence (P53350 whole entry): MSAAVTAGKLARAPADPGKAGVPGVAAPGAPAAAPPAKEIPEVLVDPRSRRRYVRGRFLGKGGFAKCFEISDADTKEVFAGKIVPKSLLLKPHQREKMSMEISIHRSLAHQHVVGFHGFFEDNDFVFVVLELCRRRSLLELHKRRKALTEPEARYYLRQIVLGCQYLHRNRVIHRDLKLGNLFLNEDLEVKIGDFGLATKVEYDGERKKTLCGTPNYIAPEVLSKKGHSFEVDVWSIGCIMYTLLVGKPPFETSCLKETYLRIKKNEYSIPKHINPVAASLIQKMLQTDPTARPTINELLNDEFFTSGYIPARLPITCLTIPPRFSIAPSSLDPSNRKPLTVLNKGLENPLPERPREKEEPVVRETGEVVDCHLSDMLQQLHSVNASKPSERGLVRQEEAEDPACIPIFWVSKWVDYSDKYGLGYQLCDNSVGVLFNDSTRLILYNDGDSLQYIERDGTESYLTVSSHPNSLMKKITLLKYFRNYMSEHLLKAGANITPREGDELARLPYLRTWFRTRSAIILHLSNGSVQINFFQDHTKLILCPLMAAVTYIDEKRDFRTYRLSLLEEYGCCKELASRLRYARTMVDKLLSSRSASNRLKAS
Assay [11] concerns the target Mitogen-activated protein kinase 13 (Homo sapiens) (UniProt O15264). The assay can be described thus: Inhibition of p38delta assessed as remaining enzyme activity at 3 uM relative to DMSO.
Assay [12] has as its target Mitogen-activated protein kinase 12 (Homo sapiens) (UniProt P53778). The assay can be described thus: Inhibition of p38-gamma assessed as remaining enzyme activity at 1 uM relative to DMSO.
Assay [13] concerns the target Myosin light chain kinase, smooth muscle (Homo sapiens) (UniProt Q15746). The experiment in a line: Inhibition of SmMLCK assessed as remaining enzyme activity at 1 uM relative to DMSO.
Assay [14] has as its target Serine/threonine-protein kinase Nek6 (Homo sapiens) (UniProt Q9HC98). The experiment in a line: Inhibition of NEK6 assessed as remaining enzyme activity at 1 uM relative to DMSO. The procedure, abridged: as §3
Assay [15] deals with Mitogen-activated protein kinase 15 (Homo sapiens) (UniProt Q8TD08). The experiment in a line: Inhibition of ERK8 assessed as remaining enzyme activity at 1 uM relative to DMSO. The gist of the method:
as §2

For assay [16], the target named is Dual specificity tyrosine-phosphorylation-regulated kinase 1A (Homo sapiens) (UniProt Q13627). The assay can be described thus: Inhibition of DYRK1A assessed as remaining enzyme activity at 1 uM relative to DMSO.
The target in assay [17] is Insulin receptor-related protein (Homo sapiens) (UniProt P14616). The experiment in a line: Inhibition of IRR assessed as remaining enzyme activity at 1 uM relative to DMSO. The procedure, abridged: as §2
Insulin receptor-related protein (Homo sapiens), sequence (P14616 27-742 limits assumed): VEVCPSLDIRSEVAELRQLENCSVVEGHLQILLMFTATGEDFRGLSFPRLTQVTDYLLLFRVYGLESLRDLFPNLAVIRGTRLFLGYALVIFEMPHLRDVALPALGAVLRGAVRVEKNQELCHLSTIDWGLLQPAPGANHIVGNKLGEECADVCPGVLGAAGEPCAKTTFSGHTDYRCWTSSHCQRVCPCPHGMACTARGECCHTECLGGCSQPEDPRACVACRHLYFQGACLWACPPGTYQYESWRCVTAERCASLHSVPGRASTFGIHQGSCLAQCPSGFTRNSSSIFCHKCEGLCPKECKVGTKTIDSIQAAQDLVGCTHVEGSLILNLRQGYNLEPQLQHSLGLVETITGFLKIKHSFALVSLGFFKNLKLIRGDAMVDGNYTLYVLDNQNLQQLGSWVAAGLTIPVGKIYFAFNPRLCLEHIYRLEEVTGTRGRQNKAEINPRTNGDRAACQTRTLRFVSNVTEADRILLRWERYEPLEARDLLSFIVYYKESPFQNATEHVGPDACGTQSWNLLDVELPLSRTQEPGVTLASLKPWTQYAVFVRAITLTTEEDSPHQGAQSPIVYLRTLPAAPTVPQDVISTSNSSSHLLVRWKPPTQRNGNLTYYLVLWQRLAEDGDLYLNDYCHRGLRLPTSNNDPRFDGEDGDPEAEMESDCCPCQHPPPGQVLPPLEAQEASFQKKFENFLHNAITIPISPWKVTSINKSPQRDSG
Insulin receptor-related protein (Homo sapiens), sequence (P14616 747-1297 limits assumed): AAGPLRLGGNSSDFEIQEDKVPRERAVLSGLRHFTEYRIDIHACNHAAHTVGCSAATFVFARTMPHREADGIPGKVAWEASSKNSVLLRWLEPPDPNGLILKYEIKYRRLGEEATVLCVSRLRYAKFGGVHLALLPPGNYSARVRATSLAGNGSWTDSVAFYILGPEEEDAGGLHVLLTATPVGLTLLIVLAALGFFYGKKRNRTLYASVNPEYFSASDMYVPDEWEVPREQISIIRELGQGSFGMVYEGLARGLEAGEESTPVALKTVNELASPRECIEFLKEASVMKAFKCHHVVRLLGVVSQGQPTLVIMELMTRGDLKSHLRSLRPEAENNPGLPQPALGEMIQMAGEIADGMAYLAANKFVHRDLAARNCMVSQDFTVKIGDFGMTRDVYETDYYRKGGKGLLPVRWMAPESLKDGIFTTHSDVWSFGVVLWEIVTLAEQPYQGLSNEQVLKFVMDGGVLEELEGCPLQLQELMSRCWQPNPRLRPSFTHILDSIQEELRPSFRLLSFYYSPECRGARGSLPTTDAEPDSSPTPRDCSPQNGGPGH
The target in assay [18] is Proto-oncogene tyrosine-protein kinase receptor Ret (Homo sapiens) (UniProt P07949). The assay can be described thus: Binding affinity to RET assessed as percentage of kinase remaining bound to the bead at 1 uM by T7 phage display based binding assay. The gist of the method: (§4)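 Competition binding assay run by a contract lab. Each kinase was expressed as a fusion to T7 phage, full-length for small kinases and catalytic domain for large ones. Phage were mixed with an immobilized known kinase inhibitor on streptavidin magnetic beads and with test compound at a single 1 μM. Kinase/phage still bound to the beads was quantified by qPCR and expressed as % of DMSO control.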

Another assay addresses Ephrin type-A receptor 1 (Homo sapiens, UniProt P21709). The experiment in a line: Inhibition of EphA1 by [gamma33-P]ATP based assay.
In assay [19] the test system is eIF-2-alpha kinase GCN2 (Homo sapiens), Q9P2K8 [S808G]. The experiment in a line: Binding affinity to GCN2 kinase domain 2 S808G mutant assessed as percentage of kinase remaining bound to the bead at 1 uM by T7 phage display based binding assay. The procedure, abridged:
as §4

The target in assay [20] is Rho-associated protein kinase 2 (Homo sapiens) (UniProt O75116). The experiment in a line: Inhibition of ROCK2 assessed as remaining enzyme activity at 1 uM relative to DMSO.
In assay [21] the target is Cyclin-G-associated kinase (Homo sapiens) (UniProt O14976). The assay can be described thus: Binding affinity to GAK assessed as percentage of kinase remaining bound to the bead at 1 uM by T7 phage display based binding assay. The gist of the method: as §4
Assay [22] deals with Fibroblast growth factor receptor 2 (Homo sapiens) (UniProt P21802). The experiment in a line: Binding affinity to FGFR2 assessed as percentage of kinase remaining bound to the bead at 1 uM by T7 phage display based binding assay. The procedure, abridged: as §4
Fibroblast growth factor receptor 2 (Homo sapiens), sequence (P21802 22-821 limits assumed): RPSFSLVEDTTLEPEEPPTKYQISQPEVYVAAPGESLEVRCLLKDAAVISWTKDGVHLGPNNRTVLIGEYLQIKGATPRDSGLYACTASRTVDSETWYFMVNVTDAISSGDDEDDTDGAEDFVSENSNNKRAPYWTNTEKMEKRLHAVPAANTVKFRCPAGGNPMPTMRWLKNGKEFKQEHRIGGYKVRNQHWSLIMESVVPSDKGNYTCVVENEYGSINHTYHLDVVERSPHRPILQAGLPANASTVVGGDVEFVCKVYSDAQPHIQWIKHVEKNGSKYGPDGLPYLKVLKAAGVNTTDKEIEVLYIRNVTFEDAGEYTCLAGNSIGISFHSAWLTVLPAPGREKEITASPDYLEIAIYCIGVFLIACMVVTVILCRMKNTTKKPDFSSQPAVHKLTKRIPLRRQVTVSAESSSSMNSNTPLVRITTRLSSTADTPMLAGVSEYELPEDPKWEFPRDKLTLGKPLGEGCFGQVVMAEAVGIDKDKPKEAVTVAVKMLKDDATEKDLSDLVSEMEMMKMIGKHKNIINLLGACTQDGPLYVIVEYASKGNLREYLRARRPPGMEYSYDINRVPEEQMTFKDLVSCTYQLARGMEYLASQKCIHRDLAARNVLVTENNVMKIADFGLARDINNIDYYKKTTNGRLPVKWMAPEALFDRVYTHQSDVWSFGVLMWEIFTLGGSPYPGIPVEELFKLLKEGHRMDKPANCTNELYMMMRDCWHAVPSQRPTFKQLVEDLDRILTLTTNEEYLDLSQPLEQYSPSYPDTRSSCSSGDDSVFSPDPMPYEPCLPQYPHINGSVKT
In assay [23] the target is Mitogen-activated protein kinase 14 (Homo sapiens) (UniProt Q16539). The assay can be described thus: Inhibition of p38alpha assessed as remaining enzyme activity at 1 uM relative to DMSO.
The target of assay [24] is LIM domain kinase 2 (Homo sapiens) (UniProt P53671). The experiment in a line: Binding affinity to LIMK2 assessed as percentage of kinase remaining bound to the bead at 1 uM by T7 phage display based binding assay. The procedure, abridged: as §4
In assay [25] the target is MAP kinase-interacting serine/threonine-protein kinase 1 (Homo sapiens) (UniProt Q9BUB5). The experiment in a line: Inhibition of MNK1 assessed as remaining enzyme activity at 1 uM relative to DMSO. The procedure, abridged: as §3
MAP kinase-interacting serine/threonine-protein kinase 1 (Homo sapiens), sequence (Q9BUB5 whole entry, looked up): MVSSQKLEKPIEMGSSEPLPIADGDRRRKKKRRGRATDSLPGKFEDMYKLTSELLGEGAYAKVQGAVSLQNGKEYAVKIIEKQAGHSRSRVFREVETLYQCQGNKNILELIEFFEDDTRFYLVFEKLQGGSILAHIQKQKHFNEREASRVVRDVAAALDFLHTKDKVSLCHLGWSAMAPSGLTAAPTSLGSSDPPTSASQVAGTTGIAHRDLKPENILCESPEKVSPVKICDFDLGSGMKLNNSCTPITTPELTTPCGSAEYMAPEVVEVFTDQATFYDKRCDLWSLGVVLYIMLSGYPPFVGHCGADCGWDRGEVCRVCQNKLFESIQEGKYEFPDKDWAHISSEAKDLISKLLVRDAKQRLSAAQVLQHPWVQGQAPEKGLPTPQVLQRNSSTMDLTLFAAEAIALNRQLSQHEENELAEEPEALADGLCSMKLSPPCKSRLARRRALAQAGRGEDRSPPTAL
Assay [26] has as its target Serine/threonine-protein kinase BRSK2 (Homo sapiens) (UniProt Q8IWQ3). The assay can be described thus: Inhibition of BRSK2 assessed as remaining enzyme activity at 1 uM relative to DMSO. The procedure, abridged: as §1
Assay [27] deals with Ribosomal protein S6 kinase alpha-2 (Homo sapiens) (UniProt Q15349). The assay can be described thus: Binding affinity to RSK3 kinase domain 2 C-terminal assessed as percentage of kinase remaining bound to the bead at 1 uM by T7 phage display based binding assay.

Mitogen-activated protein kinase 12 (Homo sapiens), sequence (P53778 whole entry): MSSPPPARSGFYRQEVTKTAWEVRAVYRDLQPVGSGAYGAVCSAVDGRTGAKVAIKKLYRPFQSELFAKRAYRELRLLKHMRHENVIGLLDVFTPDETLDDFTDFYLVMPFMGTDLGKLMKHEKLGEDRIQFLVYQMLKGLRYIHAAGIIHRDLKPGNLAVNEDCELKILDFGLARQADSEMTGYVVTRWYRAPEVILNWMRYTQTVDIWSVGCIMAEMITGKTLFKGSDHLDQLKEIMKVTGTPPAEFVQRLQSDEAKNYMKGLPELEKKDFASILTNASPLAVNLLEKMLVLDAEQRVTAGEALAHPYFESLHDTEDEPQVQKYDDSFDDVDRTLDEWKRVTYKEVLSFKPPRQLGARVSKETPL
Serine/threonine-protein kinase Nek6 (Homo sapiens), sequence (Q9HC98 whole entry): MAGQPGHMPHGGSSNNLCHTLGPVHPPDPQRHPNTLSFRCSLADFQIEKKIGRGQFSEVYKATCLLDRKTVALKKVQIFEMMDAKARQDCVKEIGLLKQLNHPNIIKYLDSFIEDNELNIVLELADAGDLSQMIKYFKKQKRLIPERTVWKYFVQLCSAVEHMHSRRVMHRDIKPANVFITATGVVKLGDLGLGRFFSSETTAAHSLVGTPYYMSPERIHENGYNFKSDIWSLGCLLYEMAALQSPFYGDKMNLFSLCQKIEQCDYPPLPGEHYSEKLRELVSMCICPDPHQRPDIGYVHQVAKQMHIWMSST
Serine/threonine-protein kinase pim-2 (Homo sapiens), sequence (Q9P1W9 whole entry, looked up): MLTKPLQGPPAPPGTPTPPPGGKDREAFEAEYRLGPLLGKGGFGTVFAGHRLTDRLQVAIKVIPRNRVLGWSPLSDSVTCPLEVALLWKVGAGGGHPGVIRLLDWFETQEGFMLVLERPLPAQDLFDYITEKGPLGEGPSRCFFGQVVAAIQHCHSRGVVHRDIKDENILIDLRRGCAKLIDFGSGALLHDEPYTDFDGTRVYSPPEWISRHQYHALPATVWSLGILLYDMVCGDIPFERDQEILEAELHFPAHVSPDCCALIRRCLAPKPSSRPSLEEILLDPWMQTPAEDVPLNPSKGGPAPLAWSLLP

Take `COc1ccccc1-n1c(-c2ccccc2C)cn2c3c(=O)[nH]c(=O)n(C)c3nc12`: the Activity in assay [1] came to 81%; in assay [2] it was 99%; in [3], 72%; in [4], 3%; in assay [5], 92%; in assay [6] it was 12%. In addition, the Activity in assay [7] came to 115%; in [8] it was 89%; in assay [9], 95%; in [10] it was 89%; in assay [11] it was 94%.

For the molecule `COc1ccccc1-n1c(-c2cc(O)ccc2C)cn2c3c(=O)[nH]c(=O)n(C)c3nc12`, the Activity came to 84% in assay [12]; 87% in assay [13]; 89% in assay [14]; 97% in assay [15]; 99% in [16]; 100% in assay [17]. The Activity in assay [18] stood at 79%; in assay [19], 100%; in assay [20], 77%; in assay [21] it was 49%; in assay [22], 94%; in [23] it was 97%. The Activity in assay [24] was 78%; in [25], 94%; in assay [26] it was 82%; in [27] it was 84%. In addition, half-maximal inhibition on Ephrin type-A receptor 1 (IC50) required 2.9 nM.

What is called IC50 is the point on the concentration scale where inhibition reaches its midpoint. The low end stands for greater potency in that assay, the high end for weaker potency in that assay.
